# Assay results published in ChEMBL document CHEMBL1154951, “Discovery of potent and bioavailable GSK-3beta inhibitors” (Bioorg Med Chem Lett, 2010).
# Calls of active or inactive are those of the source. The rule behind the calls is not given here.
# What was measured:
# [1] = biological target: Glycogen synthase kinase-3 beta (Homo sapiens, UniProt P49841); assay: Inhibition of human recombinant GSK3-beta assessed as [gamma33]ATP transfer to biotinylated CREB-peptide substrate after 1 hr by scintillation counting
# Sequence of Glycogen synthase kinase-3 beta (P49841 whole entry): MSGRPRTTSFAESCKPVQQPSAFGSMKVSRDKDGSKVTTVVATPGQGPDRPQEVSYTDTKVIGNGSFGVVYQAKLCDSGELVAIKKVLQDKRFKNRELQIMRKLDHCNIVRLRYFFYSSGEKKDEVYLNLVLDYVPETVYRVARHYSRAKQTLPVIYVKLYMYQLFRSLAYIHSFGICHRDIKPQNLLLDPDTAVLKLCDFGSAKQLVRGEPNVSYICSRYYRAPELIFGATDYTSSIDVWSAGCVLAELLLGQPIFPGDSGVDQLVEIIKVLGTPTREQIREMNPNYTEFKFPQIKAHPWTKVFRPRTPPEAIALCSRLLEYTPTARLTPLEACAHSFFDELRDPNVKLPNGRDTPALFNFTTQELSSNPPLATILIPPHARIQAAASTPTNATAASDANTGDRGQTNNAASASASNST
# [2] = biological target: Protein kinase C alpha type (Homo sapiens, UniProt P17252); assay: Inhibition of PKCalpha
# [3] = Aqueous solubility at pH 6.6; format: physicochemical
# Mus musculus [4] = assay: Cmax in mouse at 10 mg/kg, ip; format: ADME, organism-based; set-up: dose 10 mg/kg, route intraperitoneal; conditions: in vivo, BLD = below limit of detection
# Mus musculus [5] = assay: AUC in mouse at 10 mg/kg, ip; format: ADME, organism-based, Plasma; set-up: dose 10 mg/kg, route intraperitoneal; conditions: in vivo, BLD = below limit of detection
# Rattus norvegicus [6] = assay: Antiosteoporosis activity in ovariectomized rat assessed as increase in bone mineral density in L5 vertebra at 30 mg/kg, po QD for 3 weeks by bone densitometer relative to control; format: functional, organism-based; set-up: dose 30 mg/kg
# [7] = biological target: Serine/threonine-protein kinase PLK4 (Homo sapiens, UniProt O00444); assay: Inhibition of PLK4
# Summary of the method: (§1)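 Affinity measured as a binding constant (Kd) in a quantitative competition binding assay, not as a catalytic activity read-out. An 11-point concentration curve was run for each kinase. Kd values are given in µM. Each value is also expressed as a ratio over the Kd for GSK3b.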
# [8] = biological target: Cyclin-dependent kinase 17 (Homo sapiens, UniProt Q00537); assay: Inhibition of PCTK2; summary of the method: as §1
# [9] = biological target: Mitogen-activated protein kinase 4 (Homo sapiens, UniProt P31152); assay: Inhibition of ERK4; summary of the method: as §1
# Sequence of Mitogen-activated protein kinase 4 (P31152 whole entry): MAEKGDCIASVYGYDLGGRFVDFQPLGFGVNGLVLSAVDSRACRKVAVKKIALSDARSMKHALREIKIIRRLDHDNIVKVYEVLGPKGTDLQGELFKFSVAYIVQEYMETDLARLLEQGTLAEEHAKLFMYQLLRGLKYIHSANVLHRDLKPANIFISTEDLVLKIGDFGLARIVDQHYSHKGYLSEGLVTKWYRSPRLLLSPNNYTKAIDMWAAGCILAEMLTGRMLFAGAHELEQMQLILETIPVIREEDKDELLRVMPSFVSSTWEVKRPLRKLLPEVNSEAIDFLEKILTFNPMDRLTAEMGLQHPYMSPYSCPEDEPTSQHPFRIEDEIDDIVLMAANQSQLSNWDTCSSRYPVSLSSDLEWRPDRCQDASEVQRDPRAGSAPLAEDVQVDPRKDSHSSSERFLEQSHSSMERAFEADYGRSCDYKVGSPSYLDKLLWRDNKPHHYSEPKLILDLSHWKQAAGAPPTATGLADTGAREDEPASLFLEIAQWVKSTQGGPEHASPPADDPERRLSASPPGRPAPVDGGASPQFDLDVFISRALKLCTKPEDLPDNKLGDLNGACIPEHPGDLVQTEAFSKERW
# Rattus norvegicus [10] = assay: Antiosteoporosis activity in ovariectomized rat assessed as increase in bone mineral density in distal femur at 30 mg/kg, po QD for 3 weeks by bone densitometer relative to control; format: functional, organism-based; set-up: dose 30 mg/kg
# [11] = biological target: Glycogen synthase kinase-3 alpha (Homo sapiens, UniProt P49840); assay: Inhibition of GSK3alpha; summary of the method: as §1
# Rattus norvegicus [12] = assay: Antiosteoporosis activity in ovariectomized rat assessed as increase in bone mineral density in whole femur at 30 mg/kg, po QD for 3 weeks by bone densitometer relative to control; format: functional, organism-based; set-up: dose 30 mg/kg
# [13] = biological target: Cyclin-dependent kinase 2 (Homo sapiens, UniProt P24941); assay: Inhibition of CDK2; summary of the method: as §1
# [14] = biological target: Cyclin-dependent kinase 9 (Homo sapiens, UniProt P50750); assay: Inhibition of CDK9
# Summary of the method: (§2)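 Competition binding assay giving binding constant (Kd) from an 11-point quantitative affinity curve against each kinase in a selectivity panel; values reported in µM and as ratio over GSK3b.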
# [15] = biological target: Mitogen-activated protein kinase 15 (Homo sapiens, UniProt Q8TD08); assay: Inhibition of ERK8; summary of the method: as §1
# Aurora kinase C = Aurora kinase C (Homo sapiens, UniProt Q9UQB9); assay: Inhibition of AURKC; summary of the method: as §1
# [16] = biological target: Cyclin-dependent kinase 19 (Homo sapiens, UniProt Q9BWU1); assay: Inhibition of CDK11; summary of the method: as §1
# [17] = biological target: Cyclin-dependent kinase 3 (Homo sapiens, UniProt Q00526); assay: Inhibition of CDK3; summary of the method: as §2
# Aurora kinase A = Aurora kinase A (Homo sapiens, UniProt O14965); assay: Inhibition of AURKA; summary of the method: as §2
# [18] = biological target: Mitogen-activated protein kinase 6 (Homo sapiens, UniProt Q16659); assay: Inhibition of ERK3; summary of the method: as §1
# Sequence of Mitogen-activated protein kinase 6 (Q16659 whole entry): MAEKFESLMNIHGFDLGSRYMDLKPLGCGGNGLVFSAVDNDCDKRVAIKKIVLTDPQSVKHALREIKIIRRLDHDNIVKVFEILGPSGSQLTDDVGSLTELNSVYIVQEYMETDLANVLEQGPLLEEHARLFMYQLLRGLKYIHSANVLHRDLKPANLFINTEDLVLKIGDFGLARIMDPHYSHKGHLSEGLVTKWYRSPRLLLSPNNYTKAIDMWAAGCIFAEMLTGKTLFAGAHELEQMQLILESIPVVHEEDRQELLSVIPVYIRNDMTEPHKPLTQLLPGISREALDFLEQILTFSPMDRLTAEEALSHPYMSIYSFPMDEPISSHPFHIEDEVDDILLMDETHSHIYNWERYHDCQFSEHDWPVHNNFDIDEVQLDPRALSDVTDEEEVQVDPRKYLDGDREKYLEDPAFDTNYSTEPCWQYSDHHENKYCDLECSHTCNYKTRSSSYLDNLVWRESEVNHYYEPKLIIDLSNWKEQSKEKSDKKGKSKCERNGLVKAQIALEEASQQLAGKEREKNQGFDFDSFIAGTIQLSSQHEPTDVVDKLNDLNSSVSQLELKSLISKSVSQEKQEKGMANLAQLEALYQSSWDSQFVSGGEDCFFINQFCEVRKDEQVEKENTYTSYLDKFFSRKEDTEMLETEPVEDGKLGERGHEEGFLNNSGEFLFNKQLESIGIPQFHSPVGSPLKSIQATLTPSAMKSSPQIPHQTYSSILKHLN
# Rattus norvegicus [19] = assay: Antiosteoporosis activity in ovariectomized rat assessed as increase in bone mineral density in proximal tibia at 30 mg/kg, po QD for 3 weeks by bone densitometer relative to control; format: functional, organism-based; set-up: dose 30 mg/kg
# [20] = biological target: Mitogen-activated protein kinase 3 (Homo sapiens, UniProt P27361); assay: Inhibition of ERK1; summary of the method: as §1
# [21] = biological target: Dual specificity protein kinase CLK1 (Homo sapiens, UniProt P49759); assay: Inhibition of CLK1; summary of the method: as §1
# [22] = biological target: Mitogen-activated protein kinase 7 (Homo sapiens, UniProt Q13164); assay: Inhibition of ERK5; summary of the method: as §1
# Sequence of Mitogen-activated protein kinase 7 (Q13164 whole entry): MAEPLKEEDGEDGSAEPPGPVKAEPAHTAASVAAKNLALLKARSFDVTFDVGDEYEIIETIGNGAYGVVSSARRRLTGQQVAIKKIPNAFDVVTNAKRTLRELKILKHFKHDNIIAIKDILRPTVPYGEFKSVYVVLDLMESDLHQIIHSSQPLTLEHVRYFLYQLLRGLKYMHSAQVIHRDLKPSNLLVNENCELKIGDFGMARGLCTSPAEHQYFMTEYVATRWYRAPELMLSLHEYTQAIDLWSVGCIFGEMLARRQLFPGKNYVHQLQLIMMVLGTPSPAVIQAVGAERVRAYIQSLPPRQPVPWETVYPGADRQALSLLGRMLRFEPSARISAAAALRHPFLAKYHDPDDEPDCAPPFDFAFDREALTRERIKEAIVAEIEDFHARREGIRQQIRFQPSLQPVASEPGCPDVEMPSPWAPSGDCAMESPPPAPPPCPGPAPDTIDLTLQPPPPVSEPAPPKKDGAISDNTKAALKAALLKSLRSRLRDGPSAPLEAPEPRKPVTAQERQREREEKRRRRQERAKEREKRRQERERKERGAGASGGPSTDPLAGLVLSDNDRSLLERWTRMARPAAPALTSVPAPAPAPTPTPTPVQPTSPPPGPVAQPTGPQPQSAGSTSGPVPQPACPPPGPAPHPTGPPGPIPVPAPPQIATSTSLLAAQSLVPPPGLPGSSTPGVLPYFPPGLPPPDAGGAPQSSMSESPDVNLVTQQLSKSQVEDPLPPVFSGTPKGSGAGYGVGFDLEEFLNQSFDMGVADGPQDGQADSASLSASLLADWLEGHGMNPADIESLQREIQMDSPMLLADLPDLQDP
# Aurora kinase B = Aurora kinase B (Homo sapiens, UniProt Q96GD4); assay: Inhibition of AURKB; summary of the method: as §1
# [23] = biological target: Interferon-induced, double-stranded RNA-activated protein kinase (Homo sapiens, UniProt P19525); assay: Inhibition of PRKR; summary of the method: as §2
# [24] = biological target: Dual specificity protein kinase CLK2 (Homo sapiens, UniProt P49760); assay: Inhibition of CLK2; summary of the method: as §1
# [25] = biological target: Serine/threonine-protein kinase PLK1 (Homo sapiens, UniProt P53350); assay: Inhibition of PLK1; summary of the method: as §1
# [26] = biological target: Dual specificity protein kinase CLK4 (Homo sapiens, UniProt Q9HAZ1); assay: Inhibition of CLK4; summary of the method: as §1
# Sequence of Dual specificity protein kinase CLK4 (Q9HAZ1 whole entry): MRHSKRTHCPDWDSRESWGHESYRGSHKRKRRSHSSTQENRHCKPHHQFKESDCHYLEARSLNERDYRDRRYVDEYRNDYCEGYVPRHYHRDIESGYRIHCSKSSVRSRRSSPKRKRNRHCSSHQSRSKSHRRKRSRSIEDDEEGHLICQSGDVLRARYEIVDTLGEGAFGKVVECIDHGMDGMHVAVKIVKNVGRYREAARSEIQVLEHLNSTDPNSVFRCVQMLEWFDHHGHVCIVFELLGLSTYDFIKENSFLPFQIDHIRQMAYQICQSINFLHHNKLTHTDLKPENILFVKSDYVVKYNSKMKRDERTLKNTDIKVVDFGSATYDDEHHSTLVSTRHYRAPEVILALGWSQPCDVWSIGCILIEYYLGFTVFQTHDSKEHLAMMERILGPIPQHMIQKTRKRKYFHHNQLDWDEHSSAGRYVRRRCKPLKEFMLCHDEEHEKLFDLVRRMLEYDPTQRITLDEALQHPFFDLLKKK
# [27] = biological target: Serine/threonine-protein kinase PLK3 (Homo sapiens, UniProt Q9H4B4); assay: Inhibition of PLK3; summary of the method: as §1
# [28] = biological target: Cyclin-dependent kinase 7 (Homo sapiens, UniProt P50613); assay: Inhibition of CDK7; summary of the method: as §1
# [29] = biological target: Cyclin-dependent kinase 18 (Homo sapiens, UniProt Q07002); assay: Inhibition of PCTK3; summary of the method: as §1
# [30] = biological target: Dual specificity protein kinase TTK (Homo sapiens, UniProt P33981); assay: Inhibition of TTK; summary of the method: as §1
# [31] = biological target: Cyclin-dependent kinase 8 (Homo sapiens, UniProt P49336); assay: Inhibition of CDK8; summary of the method: as §1
# [32] = biological target: Dual specificity tyrosine-phosphorylation-regulated kinase 1B (Homo sapiens, UniProt Q9Y463); assay: Inhibition of DYRK1B; summary of the method: as §2
# Sequence of Dual specificity tyrosine-phosphorylation-regulated kinase 1B (Q9Y463 whole entry): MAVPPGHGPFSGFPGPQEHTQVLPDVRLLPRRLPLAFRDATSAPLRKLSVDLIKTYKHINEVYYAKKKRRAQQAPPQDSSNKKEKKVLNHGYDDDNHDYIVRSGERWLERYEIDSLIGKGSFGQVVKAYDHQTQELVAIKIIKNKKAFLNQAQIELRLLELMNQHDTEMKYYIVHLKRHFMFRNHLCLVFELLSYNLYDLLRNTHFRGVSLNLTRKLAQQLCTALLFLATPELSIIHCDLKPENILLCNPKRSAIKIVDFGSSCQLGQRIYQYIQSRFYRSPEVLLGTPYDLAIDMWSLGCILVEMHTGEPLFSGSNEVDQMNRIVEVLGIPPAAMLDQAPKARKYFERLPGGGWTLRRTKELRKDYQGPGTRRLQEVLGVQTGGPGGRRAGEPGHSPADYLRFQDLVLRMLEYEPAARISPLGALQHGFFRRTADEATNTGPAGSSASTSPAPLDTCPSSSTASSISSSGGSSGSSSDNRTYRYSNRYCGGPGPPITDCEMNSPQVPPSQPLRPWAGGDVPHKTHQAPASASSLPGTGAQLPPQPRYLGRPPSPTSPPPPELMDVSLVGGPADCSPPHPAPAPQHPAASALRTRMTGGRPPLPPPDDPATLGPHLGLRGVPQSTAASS
# [33] = biological target: Mitogen-activated protein kinase 1 (Homo sapiens, UniProt P28482); assay: Inhibition of ERK2; summary of the method: as §1
# [34] = biological target: Cyclin-dependent kinase 5 (Homo sapiens, UniProt Q00535); assay: Inhibition of CDK5; summary of the method: as §1
# [35] = biological target: Dual specificity protein kinase CLK3 (Homo sapiens, UniProt P49761); assay: Inhibition of CLK3; summary of the method: as §1
# Sequence of Dual specificity protein kinase CLK3 (P49761 whole entry): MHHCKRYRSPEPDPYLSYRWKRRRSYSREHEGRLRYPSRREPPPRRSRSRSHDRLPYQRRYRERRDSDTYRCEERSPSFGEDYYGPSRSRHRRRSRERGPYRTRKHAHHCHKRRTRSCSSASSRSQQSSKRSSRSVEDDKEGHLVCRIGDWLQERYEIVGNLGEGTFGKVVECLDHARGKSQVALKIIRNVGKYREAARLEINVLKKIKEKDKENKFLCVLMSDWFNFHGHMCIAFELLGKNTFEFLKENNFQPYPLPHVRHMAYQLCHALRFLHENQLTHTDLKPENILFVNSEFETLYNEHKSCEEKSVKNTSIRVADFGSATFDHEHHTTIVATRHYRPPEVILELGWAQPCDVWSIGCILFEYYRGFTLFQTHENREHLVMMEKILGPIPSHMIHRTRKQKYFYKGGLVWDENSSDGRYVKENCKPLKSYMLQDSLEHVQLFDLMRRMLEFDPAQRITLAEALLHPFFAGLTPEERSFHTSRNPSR
# [36] = biological target: Serine/threonine-protein kinase 16 (Homo sapiens, UniProt O75716); assay: Inhibition of STK16; summary of the method: as §1
# Rattus norvegicus [37] = assay: Cmax in rat at 25 mg/kg, po; conditions: in vivo
# Rattus norvegicus [38] = assay: AUC in rat at 25 mg/kg, po; conditions: plasma
smiles,measurement,setting,value
Nc1nc(NCCNc2ncc(-c3ncc[nH]3)c(-c3ccc(Cl)cc3Cl)n2)ccc1[N+](=O)[O-],IC50,[1],0.00056 µM
Cn1cc(C2=C(N3CCOCC3)C(=O)NC2=O)c2ccccc21,IC50,[1],8.2 µM
COc1cccc(C2=C(c3c(C)n(C)c4ccccc34)C(=O)NC2=O)c1,IC50,[1],0.22 µM
COc1cccc(C2=C(c3cn(C)c4cc(C)ccc34)C(=O)NC2=O)c1,IC50,[1],0.035 µM
same,IC50,[2],2.9 µM
Cn1cc(C2=C(Oc3ccccc3)C(=O)NC2=O)c2ccccc21,IC50,[1],2.8 µM
Cn1cc(C2=C(N(C(=O)OC(C)(C)C)c3ccccc3)C(=O)NC2=O)c2ccccc21,IC50,[1],3.1 µM
COc1cccc(C2=C(c3cn(C)c4cccc(OC)c34)C(=O)NC2=O)c1,IC50,[1],1.3 µM
COc1cccc(C2=C(c3cn(C)c4cc(F)ccc34)C(=O)NC2=O)c1,IC50,[1],0.031 µM
same,IC50,[2],4.2 µM
COc1cccc(C2=C(c3cn(C)c4ccc(Cl)cc34)C(=O)NC2=O)c1,IC50,[1],0.0064 µM
same,IC50,[2],1.4 µM
Cn1cc(C2=C(c3cccc(NCCCO)c3)C(=O)NC2=O)c2ccccc21,IC50,[1],0.001 µM
same,IC50,[2],0.74 µM
Cn1cc(C2=C(c3ccc(-c4ccccc4)cc3)C(=O)NC2=O)c2ccccc21,IC50,[1],0.73 µM
Cn1cc(C2=C(Sc3ccccc3)C(=O)NC2=O)c2ccccc21,IC50,[1],2 µM
Cn1cc(C2=C(Nc3ccccc3)C(=O)NC2=O)c2ccccc21,IC50,[1],0.35 µM
COc1ccc(C2=C(c3cn(C)c4ccccc34)C(=O)NC2=O)cc1OC,IC50,[1],0.0066 µM
same,IC50,[2],6.6 µM
COc1ccc(OC)c(C2=C(c3cn(C)c4ccccc34)C(=O)NC2=O)c1,IC50,[1],0.022 µM
same,IC50,[2],0.38 µM
Cn1cc(C2=C(c3cccnc3)C(=O)NC2=O)c2ccccc21,IC50,[1],0.042 µM
same,IC50,[2],> 30 µM
CN(C)c1nc2ccc1CCCN1C=C(C3=C(C(=O)NC3=O)c3cn(c4ccccc34)CCC2)N2C=CC=CC12 (stereo not drawn),IC50,[1],0.007 µM
COc1ccc(C2=C(c3cn(C)c4ccccc34)C(=O)NC2=O)c(OC)c1,IC50,[1],0.0024 µM
same,IC50,[2],5.5 µM
Cn1cc(C2=C(c3c4n(c5ccccc35)CCN(C(N)=S)C4)C(=O)NC2=O)c2ccccc21,IC50,[1],0.01 µM
same,IC50,[2],1.05 µM
COc1cccc(C2=C(c3cn(C)c4ccccc34)C(=O)NC2=O)c1,IC50,[1],0.09 µM
same,solubility,[3],< 0.5 µg/mL
same,Cmax,Mus musculus [4],BLD
same,AUC,Mus musculus [5],BLD
same,IC50,[2],6 µM
Cn1cc(C2=C(c3ccccc3Cl)C(=O)NC2=O)c2ccccc21,IC50,[1],0.0036 µM
same,IC50,[2],0.76 µM
Cn1cc(C2=C(c3cccs3)C(=O)NC2=O)c2ccccc21,IC50,[1],0.022 µM
same,IC50,[2],8.9 µM
Cn1cc(C2=C(c3cccc(N)c3)C(=O)NC2=O)c2ccccc21,IC50,[1],0.0018 µM
same,IC50,[2],1.9 µM
Cn1cc(C2=C(c3cccc(OCC(O)CO)c3)C(=O)NC2=O)c2cc(F)ccc21 (racemic),IC50,[1],0.0018 µM
same,solubility,[3],2.8 µg/mL
same,IC50,[2],2.2 µM
Cn1cc(C2=C(c3cccc(NCC(O)CO)c3)C(=O)NC2=O)c2cc(F)ccc21 (racemic),Activity,Rattus norvegicus [6],Active
same,Kd,[7],0.32 µM
same,Kd,[8],0.069 µM
same,Kd,[9],40 µM
same,Activity,Rattus norvegicus [10],Active
same,solubility,[3],104 µg/mL
same,Kd,[11],0.0015 µM
same,Activity,Rattus norvegicus [12],Active
same,Kd,[13],0.15 µM
same,Kd,[14],0.41 µM
same,Kd,[15],0.032 µM
same,Kd,Aurora kinase C,23 µM
same,Kd,[16],40 µM
same,Kd,[17],0.08 µM
same,Kd,Aurora kinase A,40 µM
same,Kd,[18],40 µM
same,Activity,Rattus norvegicus [19],Active
same,Kd,[20],40 µM
same,Kd,[21],0.016 µM
same,Kd,[22],5.6 µM
same,Kd,Aurora kinase B,40 µM
same,Kd,[23],14 µM
same,Kd,[24],0.01 µM
same,Kd,[25],23 µM
same,Kd,[26],0.11 µM
same,Kd,[27],40 µM
same,Kd,[28],0.041 µM
same,Kd,[29],0.11 µM
same,Kd,[30],6.7 µM
same,IC50,[2],0.4 µM
same,Kd,[31],40 µM
same,Kd,[32],0.087 µM
same,Kd,[33],40 µM
same,Kd,[34],6.8 µM
same,Kd,[35],0.31 µM
same,Kd,[36],0.23 µM
Cn1cc(C2=C(c3cccc(NCC(O)CO)c3)C(=O)NC2=O)c2cc(Cl)ccc21 (racemic),IC50,[1],0.0004 µM
same,solubility,[3],42 µg/mL
same,Cmax,Rattus norvegicus [37],110 ng/mL
same,IC50,[2],0.26 µM
same,AUC,Rattus norvegicus [38],100 ng·h/mL
